The values that follow come from ChEMBL document CHEMBL1165919, “Synthesis, vasorelaxant activity and antihypertensive effect of benzo[d]imidazole derivatives” (Bioorg Med Chem, 2010).

The structures appear in SMILES notation. Active and inactive are the calls of the source. No cut-off for these calls is given here.

In general, EC50 refers to the concentration at which the effect is half-maximal. The term Emax denotes the size of the effect at its maximum, as opposed to the concentration needed.

The subject of assay [1] is Rattus norvegicus. Put plainly: Antihypertensive activity in SHR rat assessed as moderate decrease in systolic blood pressure at 50 mg/kg, po after 6 hrs. In kind it is functional, organism-based. On the set-up: dose 50 mg/kg. To be noted: Artery.
The test system of assay [2] is Rattus norvegicus. Put plainly: Antihypertensive activity in SHR rat assessed as decrease in systolic blood pressure at 25 mg/kg, po after 6 hrs. It counts as functional, organism-based. The arrangement: dose 25 mg/kg. To be noted: Artery.
Assay [3] has as its system Rattus norvegicus. In words: Antihypertensive activity in SHR rat assessed as effect on heart rate at 100 mg/kg, po after 6 hrs. It counts as functional, organism-based. On the set-up: dose 100 mg/kg.
For assay [4], the system named is Rattus norvegicus. In words: Antihypertensive activity in SHR rat assessed as effect on heart rate at 25 mg/kg, po after 6 hrs. In kind it is functional, organism-based. On the set-up: dose 25 mg/kg.
Assay [5] deals with Rattus norvegicus. Put plainly: Antihypertensive activity in SHR rat assessed as moderate decrease in systolic blood pressure at 50 mg/kg, po after 6 hrs. To be noted: Artery.
For assay [6], the system named is Rattus norvegicus. In words: Antihypertensive activity in SHR rat assessed as effect on heart rate at 50 mg/kg, po after 6 hrs. The arrangement: dose 50 mg/kg. In kind it is functional, organism-based.
The test system of assay [7] is Aorta. Put plainly: Ratio of pimobendan EC50 to compound EC50 for vasorelaxant activity in pre-contracted Wistar rat endothelium-intact thoracic aortic ring. It counts as functional.
The test system of assay [8] is Aorta. Put plainly: Vasorelaxant activity in Wistar rat endothelium-intact thoracic aortic ring assessed as inhibition of noradrenaline-induced contraction treated after noradrenaline challenge measured after 60 mins. In kind it is functional, tissue-based. To be noted: 1 h. The gist of the method:
(§1)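 Thoracic aorta came from male Wistar rats (250–350 g), cleaned and cut into 4–5 mm rings. Endothelium was rubbed off some rings with forceps and its absence confirmed by no relaxation to carbachol. Rings were washed every 30 min for 2 h, pre-contracted with noradrenaline (0.1), then given the test agent cumulatively. Concentration-response curves (n=5–6, mean ± SEM) were fitted nonlinearly to give EC50.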

The test system of assay [9] is Rattus norvegicus. In words: Antihypertensive activity in po dosed SHR rat assessed as decrease in systolic blood pressure after 6 hrs. It counts as functional, organism-based. To be noted: Artery.
In assay [10] the test system is Aorta. Put plainly: Vasorelaxant activity in Wistar rat endothelium-denuded thoracic aortic ring assessed as inhibition of noradrenaline-induced contraction treated after noradrenaline challenge measured after 60 mins. In kind it is functional, tissue-based. The method in brief:
as §1

For assay [11], the system named is Rattus norvegicus. In words: Antihypertensive activity in SHR rat assessed as sustained decrease in systolic blood pressure at 100 mg/kg, po after 6 hrs. In kind it is functional, organism-based. On the set-up: dose 100 mg/kg. To be noted: Artery.
[12] abbreviates: Rattus norvegicus, Wistar, Aorta, 1 h.
Where [13] appears, read: Rattus norvegicus, Wistar, Aorta, 1 h, read-out: EC50.

In the case of `COc1cc(-c2nc3cc([N+](=O)[O-])ccc3[nH]2)ccc1O`, the result in the assay on Rattus norvegicus [1], with Rattus norvegicus [5] and with Rattus norvegicus [11] was Active. Further, the outcome in the assay with Rattus norvegicus [2], in the assay with Rattus norvegicus [3], in the assay with Rattus norvegicus [4] and in the assay on Rattus norvegicus [6] was inactive. Also, the “Ratio EC50” value with Aorta [7] was 2.5. The EC50 in the assay on Aorta [8] turned out to be 1.81 µM; in the assay on Aorta [10] (setting [13]), 19.5 µM. In addition, the Emax was 91.7% in the assay with Aorta [8] and 55.2% with Aorta [10] (setting [12]). Besides, the Activity result in the assay with Rattus norvegicus [9] was “Dose-dependent effect”.

As to `COc1ccc(-c2nc3cc([N+](=O)[O-])ccc3[nH]2)cc1OC`, the figures for the EC50 with Aorta [8] and in the assay with Aorta [10] (setting [13]) were 2.5 µM and 302 µM, respectively. For the same molecule, the Emax in the assay on Aorta [8] was determined as 75%; with Aorta [10] (setting [12]), 36.3%.

With `O=[N+]([O-])c1ccccc1-c1nc2cc(C(F)(F)F)ccc2[nH]1`, the EC50 in the assay on Aorta [8] amounted to 3.18 µM; in the assay on Aorta [10] (setting [13]), 15 µM. Moreover, the Emax with Aorta [8] worked out at 93.2%; with Aorta [10] (setting [12]), 85.3%.

As to `C[C@H](CS)C(=O)N1CCC[C@H]1C(=O)O`, in the assay on Rattus norvegicus [5], the result was Active.

With `CCOc1ccccc1-c1nc2cc(C(F)(F)F)ccc2[nH]1`, the EC50 in the assay with Aorta [8] was found to be 548 µM; in the assay on Aorta [10] (setting [13]), 549 µM. The Emax in the assay on Aorta [8] was found to be 91%; with Aorta [10] (setting [12]), 19.8%.

`CC(C)Oc1ccccc1-c1nc2cc([N+](=O)[O-])ccc2[nH]1`: the EC50 was determined as 4.89 µM in the assay on Aorta [8] and 14.1 µM in the assay with Aorta [10] (setting [13]). For the same molecule, the results for the Emax in the assay with Aorta [8] and in the assay on Aorta [10] (setting [12]) were 80.7% and 31.7%, respectively.

In the case of `FC(F)(F)c1ccc2[nH]c(-c3ccccc3)nc2c1`, the values for the EC50 in the assay with Aorta [8] and in the assay on Aorta [10] (setting [13]) were 369 µM and 468 µM, respectively. For the same molecule, the Emax in the assay with Aorta [8] amounted to 91.2%; in the assay on Aorta [10] (setting [12]), 75.6%.

As to `Oc1ccc(-c2nc3cc(C(F)(F)F)ccc3[nH]2)cc1`, the EC50 with Aorta [8] and in the assay with Aorta [10] (setting [13]) was 219 µM in each case. Besides, the results for the Emax with Aorta [8] and in the assay with Aorta [10] (setting [12]) were 51.1% and 37%, respectively.

Consider `COc1ccc(-c2nc3cc([N+](=O)[O-])ccc3[nH]2)c(OC)c1OC`, for which the EC50 amounted to 3.23 µM in the assay on Aorta [8] and 43.6 µM in the assay on Aorta [10] (setting [13]). Moreover, the Emax worked out at 90% in the assay with Aorta [8] and 58.9% in the assay with Aorta [10] (setting [12]).

With `CCOc1ccccc1-c1nc2cc([N+](=O)[O-])ccc2[nH]1`, the figures for the EC50 with Aorta [8] and with Aorta [10] (setting [13]) were 3.71 µM and 15 µM, respectively. Besides, the Emax came out at 84.8% in the assay on Aorta [8] and 46.4% in the assay on Aorta [10] (setting [12]).

In the case of `C[N+](C)(C)CCOC(N)=O.[Cl-]` [CARBACHOL], in the assay on Aorta [8], the EC50 was 0.51 µM and the Emax worked out at 106%. In the assay with Aorta [10], the EC50 result was “Not Active” and the Emax result is “inactive”.

For the molecule `CCCOc1ccc(-c2nc3cc(C(F)(F)F)ccc3[nH]2)cc1`, the EC50 with Aorta [8] and in the assay on Aorta [10] (setting [13]) was 524 µM throughout. The Emax in the assay on Aorta [8] came to 51%; in the assay on Aorta [10] (setting [12]) it was 19%.

Turning to `FC(F)(F)c1ccc2[nH]c(-c3ccc4c(c3)OCO4)nc2c1`, the EC50 in the assay on Aorta [8] is 38.5 µM; in the assay on Aorta [10] (setting [13]), 77.4 µM. The Emax with Aorta [8] stood at 101%; with Aorta [10] (setting [12]) it was 99.6%.

With `COc1ccc(-c2nc3cc(C4=NNC(=O)CC4C)ccc3[nH]2)cc1` (stereo not drawn) [PIMOBENDAN], in the assay on Aorta [8], the EC50 came to 4.67 µM and the Emax came to 93.2%.

As to `COc1ccccc1-c1nc2cc(C(F)(F)F)ccc2[nH]1`, the results for the EC50 in the assay with Aorta [8] and with Aorta [10] (setting [13]) were 210 µM and 575 µM, respectively. Moreover, the Emax in the assay with Aorta [8] worked out at 75.1%; in the assay with Aorta [10] (setting [12]), 45.7%.

For `O=[N+]([O-])c1ccc2[nH]c(-c3ccccc3)nc2c1`, the EC50 in the assay on Aorta [8] came to 4.93 µM; in the assay on Aorta [10] (setting [13]) it was 35.1 µM. The Emax in the assay with Aorta [8] turned out to be 73.8%; with Aorta [10] (setting [12]) it was 60.5%.

Regarding `CN(C)c1ccc(-c2nc3cc(C(F)(F)F)ccc3[nH]2)cc1`, the EC50 in the assay on Aorta [8] and in the assay on Aorta [10] (setting [13]) was 550 µM throughout. Moreover, the Emax in the assay on Aorta [8] is 63.2%; in the assay on Aorta [10] (setting [12]), 30.9%.

Consider `COc1cc(-c2nc3cc(C(F)(F)F)ccc3[nH]2)ccc1O`, for which the EC50 with Aorta [8] is 34.8 µM; in the assay on Aorta [10] (setting [13]) it was 140 µM. The Emax in the assay with Aorta [8] is 99.5%; with Aorta [10] (setting [12]) it was 97.7%.

Consider `CCOC(=O)C1=C(C)NC(C)=C(C(=O)OC)C1c1cccc([N+](=O)[O-])c1` (stereo not drawn) [NITRENDIPINE], for which the Emax in the assay with Aorta [10] (setting [12]) was found to be 98.9%. Also, the EC50 with Aorta [10] (setting [13]) is 0.03 µM.
